ChEMBL document CHEMBL1133458, “Synthesis and pharmacological evaluation of thiopyran analogues of the dopamine D3 receptor-selective agonist (4aR,10bR)-(+)-trans-3,4,4a,10b-tetrahydro-4-n-propyl-2H,5H [1]b enzopyrano[4,3-b]-1,4-oxazin-9-ol (PD 128907)” (J Med Chem, 2000)

Assays:
[1] = target: T1, 5-hydroxytryptamine receptor 1A (Rattus norvegicus, UniProt P19327); assay: Tested for binding affinity by measuring displacement of [3H]8-OH-DPAT from rat serotonin 5-hydroxytryptamine 1A receptor in rat hippocampus; NA means Not Active; format: tissue-based
T1 sequence (P19327 whole entry): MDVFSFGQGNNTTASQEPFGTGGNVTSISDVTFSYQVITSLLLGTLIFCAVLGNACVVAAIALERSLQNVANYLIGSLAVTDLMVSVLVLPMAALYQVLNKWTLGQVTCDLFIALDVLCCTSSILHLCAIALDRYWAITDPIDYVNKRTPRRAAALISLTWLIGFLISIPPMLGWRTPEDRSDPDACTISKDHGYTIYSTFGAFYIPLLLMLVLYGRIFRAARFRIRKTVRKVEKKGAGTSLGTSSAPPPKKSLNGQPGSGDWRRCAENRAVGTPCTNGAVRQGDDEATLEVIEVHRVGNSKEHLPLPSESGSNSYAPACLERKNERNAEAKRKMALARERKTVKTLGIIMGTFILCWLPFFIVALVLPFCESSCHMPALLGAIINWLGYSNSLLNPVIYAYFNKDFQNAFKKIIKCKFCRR
How it was run: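 Rat hippocampal 5HT1A receptors labelled with [3H]8-OH-DPAT; values are means of three separate experiments varying by no more than 25%.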

D(2) dopamine receptor [2] = target: T2, D(2) dopamine receptor (Homo sapiens, UniProt P14416); assay: Tested for agonist binding affinity by measuring displacement of [3H]NPA from Human Dopamine receptor D2L expressed in CHO K-1 cells; format: cell-based
How it was run: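 Agonist-state D2L affinity measured by displacement of [3H]NPA (N-propylnorapomorphine); Ki values are means of three separate experiments varying by no more than 25%.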

D(3) dopamine receptor [3] = target: D(3) dopamine receptor (Homo sapiens, UniProt P35462); assay: Tested for antagonist binding affinity by measuring displacement of [3H]spiperone from Human Dopamine receptor D3 expressed in CHO K-1 cells; format: cell-based
D(4) dopamine receptor [4] = target: T3, D(4) dopamine receptor (Homo sapiens, UniProt P21917); assay: Tested for antagonist binding affinity by measuring displacement of [3H]-spiperone from Human Dopamine receptor D4 expressed in CHO K-1 cells; format: cell-based
T3 sequence (P21917 whole entry): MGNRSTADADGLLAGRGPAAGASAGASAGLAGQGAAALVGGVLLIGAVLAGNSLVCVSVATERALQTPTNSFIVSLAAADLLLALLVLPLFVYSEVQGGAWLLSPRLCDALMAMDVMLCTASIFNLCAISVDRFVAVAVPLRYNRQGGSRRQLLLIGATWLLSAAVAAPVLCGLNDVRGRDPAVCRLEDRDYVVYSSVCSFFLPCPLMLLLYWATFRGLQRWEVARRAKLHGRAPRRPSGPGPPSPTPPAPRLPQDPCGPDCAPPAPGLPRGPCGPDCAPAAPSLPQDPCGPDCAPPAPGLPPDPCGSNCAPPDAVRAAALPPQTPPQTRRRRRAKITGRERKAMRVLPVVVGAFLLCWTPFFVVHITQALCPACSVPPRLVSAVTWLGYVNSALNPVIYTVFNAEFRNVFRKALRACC
How it was run: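 Antagonist-radioligand binding: displacement of [3H]spiperone from D4.2 dopamine receptors; Ki values means of three separate experiments, varying no more than 25%.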

D(2) dopamine receptor [5] = target: D(2) dopamine receptor (Rattus norvegicus, UniProt P61169); assay: Agonist activity by measuring the [3H]thymidine uptake against Dopamine receptor D2L from rat; format: functional
[6] = target: D(3) dopamine receptor (Rattus norvegicus) (UniProt P19020); assay: (§1) Intrinsic activity (IA) by the mitogenesis assay; format: functional
[7] = target: D(3) dopamine receptor (Rattus norvegicus) (UniProt P19020); assay: Antagonist activity by measuring the inhibition of quinpirole stimulated [3H]- thymidine uptake against Dopamine receptor D3; the compound is active; format: functional; conditions: filed as antagonist
D(3) dopamine receptor [8] = target: T4, D(3) dopamine receptor (Rattus norvegicus, UniProt P19020); assay: Agonist activity by measuring the [3H]thymidine uptake against Dopamine receptor D3 from rat; format: functional
Rattus norvegicus [9] = organism: Rattus norvegicus; assay: Flat body posture after 30 min in 4 reserpinized rats; format: functional
How it was run: (§2)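 Male Wistar rats (180-200 g) given reserpine 10 mg/kg sc 18-24 h before; test drug in ethanol/saline, 1 mL/kg sc in neck after acclimation in single boxes; number of rats showing the behaviour during first 30 min after injection recorded; saline n=8.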

Rattus norvegicus [10] = organism: Rattus norvegicus; assay: Lower lip retraction after 30 min in 4 reserpinized rats; format: functional; how it was run: as §2
Rattus norvegicus [11] = organism: Rattus norvegicus; assay: Yawning after 30 min in reserpinized rats; format: functional
How it was run: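 Male Wistar rats (180-200 g) reserpinized with 10 mg/kg sc reserpine 18-24 h prior; drug dissolved in a few drops warmed 96% ethanol then saline, 1 mL/kg sc; yawns counted per rat over first 30 min post-injection, mean ± SEM.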

D(4) dopamine receptor [12] = target: T3, D(4) dopamine receptor; assay: Tested for antagonist binding affinity by measuring displacement of [3H]spiperone from Human Dopamine receptor D4 expressed in CHO K-1 cells; format: cell-based
How it was run: (§3)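 Displacement of antagonist radioligand [3H]spiperone from D2L or D4.2 receptors; Ki values are means of three separate experiments varying by no more than 25%.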

Rattus norvegicus [13] = organism: Rattus norvegicus; assay: Sniffing after 30 min in 4 reserpinized rats; format: functional; how it was run: as §2
D(2) dopamine receptor [14] = target: T2, D(2) dopamine receptor; assay: Tested for antagonist binding affinity by measuring displacement of [3H]spiperone from Human Dopamine receptor D2L expressed in CHO K-1 cells; format: cell-based; how it was run: as §3
[15] = target: T1, 5-hydroxytryptamine receptor 1A; assay: Tested for binding affinity by measuring displacement of [3H]8-OH-DPAT from rat serotonin 5-hydroxytryptamine 1A receptor in rat hippocampus; format: tissue-based
How it was run: (§4)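 Rat brain binding: hippocampal 5HT1A with [3H]8-OH-DPAT, cortical 5HT2 with [3H]ketanserin as radioligand; values means of three separate experiments, varying no more than 25%.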

[16] = target: Serotonin 2 (5-HT2) receptor (Rattus norvegicus, UniProt P30994+P08909+P14842); assay: Tested for binding affinity by measuring displacement of [3H]ketanserin from rat serotonin 5-hydroxytryptamine 2 receptor in rat cortex; how it was run: as §4
[17] = target: D(3) dopamine receptor (Rattus norvegicus) (UniProt P19020); assay: as §1
D(2) dopamine receptor [18] = target: T2, D(2) dopamine receptor; assay: Human Dopamine receptor D2L affinities to determine agonist activity, using [3H]N-0437 as radioligand; format: functional
D(3) dopamine receptor [19] = target: T4, D(3) dopamine receptor; assay: Agonist activity by measuring the [3H]-thymidine uptake against Dopamine receptor D3 from rat; format: functional

D(3) dopamine receptor (Rattus norvegicus), sequence (P19020 whole entry): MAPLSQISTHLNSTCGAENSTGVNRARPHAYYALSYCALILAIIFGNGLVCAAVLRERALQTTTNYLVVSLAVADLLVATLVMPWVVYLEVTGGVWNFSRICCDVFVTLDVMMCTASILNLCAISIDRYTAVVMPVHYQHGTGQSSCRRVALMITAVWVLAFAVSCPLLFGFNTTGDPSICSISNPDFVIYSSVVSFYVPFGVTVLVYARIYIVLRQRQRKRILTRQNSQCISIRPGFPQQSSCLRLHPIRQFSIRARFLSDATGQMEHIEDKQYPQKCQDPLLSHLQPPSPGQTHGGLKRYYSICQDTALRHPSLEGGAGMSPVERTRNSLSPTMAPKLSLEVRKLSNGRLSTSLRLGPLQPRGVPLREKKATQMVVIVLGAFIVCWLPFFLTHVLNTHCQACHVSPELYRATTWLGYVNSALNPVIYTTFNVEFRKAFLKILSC
T4 sequence (P19020 whole entry): as above
D(3) dopamine receptor (Homo sapiens, UniProt P35462), sequence (P35462 whole entry): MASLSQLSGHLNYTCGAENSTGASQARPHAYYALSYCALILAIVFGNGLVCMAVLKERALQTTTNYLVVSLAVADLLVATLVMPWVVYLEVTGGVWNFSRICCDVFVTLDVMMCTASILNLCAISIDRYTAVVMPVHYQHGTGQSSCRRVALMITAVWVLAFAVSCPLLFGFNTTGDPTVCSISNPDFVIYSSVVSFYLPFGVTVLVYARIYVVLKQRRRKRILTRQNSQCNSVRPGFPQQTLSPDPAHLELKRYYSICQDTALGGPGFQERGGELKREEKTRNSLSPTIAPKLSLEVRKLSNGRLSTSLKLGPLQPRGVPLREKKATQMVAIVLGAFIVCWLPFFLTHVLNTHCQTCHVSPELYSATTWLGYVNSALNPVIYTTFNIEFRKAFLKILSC
T2 sequence (P14416 whole entry): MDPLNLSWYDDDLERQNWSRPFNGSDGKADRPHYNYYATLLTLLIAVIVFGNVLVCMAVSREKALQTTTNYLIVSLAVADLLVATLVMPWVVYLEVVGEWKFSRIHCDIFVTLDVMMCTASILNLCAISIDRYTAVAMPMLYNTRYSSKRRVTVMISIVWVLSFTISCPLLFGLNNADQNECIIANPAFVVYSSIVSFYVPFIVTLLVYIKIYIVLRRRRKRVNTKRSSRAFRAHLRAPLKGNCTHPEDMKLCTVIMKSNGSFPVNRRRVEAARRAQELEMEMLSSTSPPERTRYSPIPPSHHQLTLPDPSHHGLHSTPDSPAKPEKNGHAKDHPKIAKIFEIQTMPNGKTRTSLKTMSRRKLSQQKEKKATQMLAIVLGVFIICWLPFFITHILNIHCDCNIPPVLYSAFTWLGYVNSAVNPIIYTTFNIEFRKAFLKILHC
D(2) dopamine receptor (Rattus norvegicus, UniProt P61169), sequence (P61169 whole entry): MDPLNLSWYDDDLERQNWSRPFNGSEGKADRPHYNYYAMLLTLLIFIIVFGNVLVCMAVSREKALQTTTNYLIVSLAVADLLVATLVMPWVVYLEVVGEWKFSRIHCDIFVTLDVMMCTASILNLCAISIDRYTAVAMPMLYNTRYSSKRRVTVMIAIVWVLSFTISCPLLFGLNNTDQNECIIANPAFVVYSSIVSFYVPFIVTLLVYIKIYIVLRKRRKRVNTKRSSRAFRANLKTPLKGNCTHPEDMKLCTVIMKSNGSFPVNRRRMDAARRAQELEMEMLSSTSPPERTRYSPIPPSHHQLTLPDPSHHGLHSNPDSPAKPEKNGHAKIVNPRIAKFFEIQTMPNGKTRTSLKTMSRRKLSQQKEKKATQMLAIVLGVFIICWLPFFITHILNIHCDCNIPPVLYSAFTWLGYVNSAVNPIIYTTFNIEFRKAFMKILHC

SMILES | Ki (D(2) dopamine receptor [2]) [nM] | Ki (D(3) dopamine receptor [3]) [nM] | EC50 (D(2) dopamine receptor [5]) [nM] | Ki (D(4) dopamine receptor [12]) [nM] | Ki (D(2) dopamine receptor [14]) [nM] | Ki [15] [nM] | further results
CCCN1CCOC2c3cc(O)ccc3[S+]([O-])CC21 (stereo unspecified) | 197 | 29 | – | – | – | – | Ki [1]: Not Active; IC50 (D(4) dopamine receptor [4]): > 10000 nM
CCCN1CCO[C@@H]2c3cc(O)ccc3SC[C@@H]21 (relative stereo) | 74 | 3.58 | 122 | 193 | – | – | Ki [1]: Not Active; Intrinsic activity [6]: 57%; Activity [7]: Antagonist; EC50 (D(3) dopamine receptor [8]): 36 nM; FB (Rattus norvegicus [9]): 0; LL (Rattus norvegicus [10]): 0; Ya (Rattus norvegicus [11]): 11; Sni (Rattus norvegicus [13]): 0
CCCN1CCO[C@@H]2c3cc(O)ccc3OC[C@H]21 (relative stereo) | – | 78 | – | – | > 10000 | – | –
CCCN1CCO[C@@H]2c3cc(O)ccc3SC[C@H]21 | 1.14 | 2.87 | 0.013 | 17.6 | – | 30 | Ki [16]: > 5000 nM; Intrinsic activity [6]: 45%; EC50 (D(3) dopamine receptor [8]): 0.007 nM; FB (Rattus norvegicus [9]): 4; LL (Rattus norvegicus [10]): 3; Ya (Rattus norvegicus [11]): 0; Sni (Rattus norvegicus [13]): 4
CCCN1CCO[C@@H]2c3cc(O)ccc3OC[C@H]21 [listing 1 of 2 here] | – | – | – | – | – | – | Intrinsic activity [17]: 54%; Activity [7]: Antagonist
CCCN1CCO[C@H]2c3cc(O)ccc3OC[C@@H]21 | – | > 10000 | – | – | > 10000 | – | –
CCCN1CCO[C@@H]2c3cc(O)ccc3OC[C@H]21 [listing 2 of 2 here] | – | 1.4 | 5.7 | 169 | 1180 | 1670 | Ki (D(2) dopamine receptor [18]): 42 nM; EC50 (D(3) dopamine receptor [19]): 0.36 nM
CCCN1CCO[C@@H]2c3cc(O)ccc3OC[C@@H]21 (relative stereo) | – | > 10000 | – | – | > 10000 | – | –
CCCN1CCO[C@H]2c3cc(O)ccc3SC[C@@H]21 | 854 | 3000 | – | > 3300 | – | > 1000 | Ki [16]: > 5000 nM
CCCN1CCOC2c3cc(O)ccc3SCC21 (trans isomer) | – | 1.56 | – | 44.4 | 533 | – | –
